# Species on record: Rattus norvegicus
# Assay: Concentration giving 50% relaxation of the 30 mM KCL-induced contraction of rat aorta rings
# Format: functional
# Details: read-out: ED50 (the source's name)
# Method in brief: (§1)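 Endothelium-denuded aortic rings (3-4 mm) from fed Wistar rats (250-300 g), held at 1 g tension in Krebs-bicarbonate at 37 °C under O2/CO2 (95/5), isometric recording. After 60 min equilibration, contracted with 30 or 80 mM KCl as specified. At plateau, drug was added cumulatively to maximal relaxation or 1 mM. Glibenclamide (1 or 10 µM) was present throughout where stated. ED50 was read graphically as 50% inhibition of the KCl plateau.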
row,SMILES,EC50
1,O=S1(=O)N=C(NCc2ccccc2)Nc2ncccc21,21.9 µM
2,CC(C)C(C)NC1=NS(=O)(=O)c2cnccc2N1 (stereo not drawn),154 µM
3,C[C@@H](NC1=NS(=O)(=O)c2cccnc2N1)C1CCCCC1,29.2 µM
4,CC(C)C(C)NC1=NS(=O)(=O)c2cccnc2N1 (stereo not drawn),27.1 µM
5,C[C@@H](NC1=NS(=O)(=O)c2cccnc2N1)c1ccccc1,65.2 µM
6,C[C@H](NC1=NS(=O)(=O)c2cc(Cl)cnc2N1)c1ccccc1,21.2 µM

# Species on record: Cavia porcellus
# Assay: Inhibition of electrically stimulated contractions of guinea pig ileum segments.
# Format: functional
# Details: read-out: ED50 (the source's name)
# Method in brief: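 Ileum segments (4 cm, taken ≥10 cm from cecum) from adult guinea pigs (300-400 g), 1 g initial load, Krebs-bicarbonate at 37 °C, gassed 95% O2/5% CO2. Coaxial stimulation at 0.5-ms pulses, 0.1 Hz, 5-25 V, with isometric recording. Drug was added cumulatively to maximal effect and expressed as % of the 5-min pre-drug response. ED50 was assessed graphically.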
row,SMILES,EC50
1,O=S1(=O)N=C(NCc2ccccc2)Nc2ncccc21,> 300 µM
2,CC(C)C(C)NC1=NS(=O)(=O)c2cnccc2N1 (stereo not drawn),> 300 µM
3,C[C@@H](NC1=NS(=O)(=O)c2cccnc2N1)C1CCCCC1,> 300 µM
4,CC(C)C(C)NC1=NS(=O)(=O)c2cccnc2N1 (stereo not drawn),> 300 µM
5,C[C@@H](NC1=NS(=O)(=O)c2cccnc2N1)c1ccccc1,> 300 µM

# Species on record: Rattus norvegicus
# Assay: Insulin secretion from rat pancreatic islets (RIS) in the presence of 16.7 mM glucose at 50 uM
# Format: functional
# Details: not given
# Method in brief: (§2)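 Collagenase-isolated islets from fed Wistar rats (180-220 g), in groups of 10. Preincubated 30 min at 37 °C in bicarbonate salt medium with 2.8 mM glucose and 0.5% albumin under O2/CO2. Then incubated 90 min at 37 °C with 16.7 mM glucose plus drug. Insulin was measured by radioimmunoassay against a rat insulin standard and reported as % residual release.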
row,SMILES,RIS
1,O=S1(=O)N=C(NCc2ccccc2)Nc2ncccc21,86.2%
2,CC(C)C(C)NC1=NS(=O)(=O)c2cnccc2N1 (stereo not drawn),7.1%
3,C[C@@H](NC1=NS(=O)(=O)c2cccnc2N1)C1CCCCC1,79.9%
4,CC(C)C(C)NC1=NS(=O)(=O)c2cccnc2N1 (stereo not drawn),87.9%
5,C[C@@H](NC1=NS(=O)(=O)c2cccnc2N1)c1ccccc1,71.6%
6,C[C@H](NC1=NS(=O)(=O)c2cc(Cl)cnc2N1)c1ccccc1,45.9%

# Species on record: Rattus norvegicus
# Assay: Effect on contractile activity of 80 mM potassium-Depolarized rat aorta
# Format: functional
# Details: read-out: ED50 (the source's name)
# Method in brief: as §1
row,SMILES,EC50
1,CC(C)C(C)NC1=NS(=O)(=O)c2cccnc2N1 (stereo not drawn),> 300 µM

# Species on record: Rattus norvegicus
# Assay: Effect on Insulin secretion from rat pancreatic islets (RIS) in the presence of 16.7 mM glucose at 10 uM
# Format: functional
# Details: not given
# Method in brief: as §2
row,SMILES,RIS
1,CC(C)C(C)NC1=NS(=O)(=O)c2cnccc2N1 (stereo not drawn),26.8%

# Species on record: Rattus norvegicus
# Assay: Effect on Oxytocin-Induced contractions of rat uterus at 100 uM
# Format: functional
# Details: not given
# Method in brief: (§3)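 Uterine horns from fed Wistar rats (150-200 g) primed the day before with im diethylstilboestrol dipropionate (0.1 mL/100 g of 1 mg/mL oily solution). Horns were superfused with Tyrode at 37 °C under O2/CO2 (95/5). 20 mU oxytocin was injected at 10-min intervals until contractions (AUC) were constant, then repeated ≥3 times per drug concentration. Response is given as % of the drug-free oxytocin contraction.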
row,SMILES,Contraction
1,C[C@H](NC1=NS(=O)(=O)c2cc(Cl)cnc2N1)c1ccccc1,41.1%

# Species on record: Rattus norvegicus
# Assay: Effect on Oxytocin-Induced contractions of rat uterus at 50 uM
# Format: functional
# Details: not given
# Method in brief: as §3
row,SMILES,Contraction
1,C[C@H](NC1=NS(=O)(=O)c2cc(Cl)cnc2N1)c1ccccc1,79.3%

# Species on record: Rattus norvegicus
# Assay: Effect on Oxytocin-Induced contractions of rat uterus at 10 uM
# Format: functional
# Details: not given
# Method in brief: as §3
row,SMILES,Contraction
1,C[C@H](NC1=NS(=O)(=O)c2cc(Cl)cnc2N1)c1ccccc1,91%

# Species on record: Rattus norvegicus
# Assay: Effect on contractile activity of 30 mM potassium-Depolarized rat aorta incubated in the absence of Glibenclamide
# Format: functional
# Details: read-out: ED50 (the source's name)
# Method in brief: as §1
row,SMILES,EC50
1,CC(C)C(C)NC1=NS(=O)(=O)c2cccnc2N1 (stereo not drawn),27.1 µM

# — ChEMBL document CHEMBL1133004, “3-Alkylamino-4H-pyrido[2,3-e]-1,2,4-thiadiazine 1,1-dioxides structurally related to diazoxide and pinacidil as potassium channel openers acting on vascular smooth muscle cells: design, synthesis, and pharmacological evaluation” (2000)
